Values after ≈ are worked out from the molar mass of the structure shown.
Legend:
Enterococcus faecalis [1] = experiment: Antibacterial activity against vancomycin-resistant Enterococcus faecalis ATCC 51299 expressing vanB, ant(6)-1, aac(6')-aph(2') resistant gene after 12 to 18 hrs; type: functional
Outline: (§1)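 Broth microdilution MIC. Culture diluted with broth to an absorbance of 0.08–0.1 at 625 nm. 100 μL of this was diluted into 10 mL broth and dispensed into 96-well plates. Each well received 50 μL inoculum plus 50 μL of a 2-fold compound dilution series. Plates were incubated at 35°C for 12–18 h. MIC is the lowest concentration that inhibits growth, from at least three repeats.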

Staphylococcus aureus [2] = experiment: Antibacterial activity against methicillin-resistant Staphylococcus aureus ATCC 33591 after 12 to 18 hrs; type: functional; outline: as §1
Enterococcus faecalis [3] = experiment: Antibacterial activity against vancomycin-susceptible and aminoglycosides-resistant Enterococcus faecalis ATCC 29212 after 12 to 18 hrs; type: functional; outline: as §1
Klebsiella pneumoniae [4] = experiment: Antibacterial activity against ampicillin-resistant and aminoglycosides-susceptible Klebsiella pneumoniae ATCC 13883 after 12 to 18 hrs; type: functional; outline: as §1
Klebsiella pneumoniae [5] = experiment: Antibacterial activity against multidrug-resistant Klebsiella pneumoniae ATCC 700603 isolate after 12 to 18 hrs; type: functional; outline: as §1
Escherichia coli [6] = experiment: Antibacterial activity against Escherichia coli TG1 pET28a plasmid encoded for APH(3')-3a after 12 to 18 hrs; type: functional
Outline: (§2)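 Broth microdilution. Bacterial suspension adjusted with broth to absorbance 0.08–0.1 at 625 nm, diluted further in broth, and mixed in wells with 2-fold serial dilutions of compound. Plates incubated at 35°C for 12–18 h. MIC is the lowest concentration inhibiting growth; each determination repeated at least three times.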

Pseudomonas aeruginosa = experiment: Antibacterial activity against aminoglycosides-resistant Pseudomonas aeruginosa ATCC 27853 expressing APH(3')-2b after 12 to 18 hrs; type: functional; outline: as §1
Enterococcus [7] = experiment: Ratio of kcat to Km of Enterococcus APH(3')-3a
Enterococcus [8] = experiment: Activity of Enterococcus APH(3')-3a
Escherichia coli [9] = experiment: Antibacterial activity against Escherichia coli TG1 pTZ19U-3 plasmid encoded for APH(3')-1 after 12 to 18 hrs; type: functional; outline: as §2
Escherichia coli [10] = experiment: Antibacterial activity against aminoglycoside-susceptible Escherichia coli ATCC 25922 after 12 to 18 hrs; type: functional; outline: as §2
Escherichia coli [11] = experiment: Antibacterial activity against Escherichia coli TG1 pSF815 plasmid encoded for AAC(6')/APH(2') after 12 to 18 hrs; type: functional; outline: as §2
Staphylococcus aureus [12] = experiment: Antibacterial activity against aminoglycoside-susceptible Staphylococcus aureus ATCC 25923 after 12 to 18 hrs; type: functional; outline: as §2
Escherichia coli [13] = experiment: Antibacterial activity against aminoglycoside-susceptible Escherichia coli TG1 after 12 to 18 hrs; type: functional; outline: as §2

Molecule | MIC (Enterococcus faecalis [1]) [µg/mL] | MIC (Staphylococcus aureus [2]) [µg/mL] | MIC (Enterococcus faecalis [3]) [µg/mL] | MIC (Klebsiella pneumoniae [4]) [µg/mL] | MIC (Klebsiella pneumoniae [5]) [µg/mL] | MIC (Escherichia coli [6]) [µg/mL] | MIC (Pseudomonas aeruginosa) [µg/mL] | kcat/Km (Enterococcus [7]) [×10⁴ /M/s] | Km (Enterococcus [8]) [µM] | Vmax (Enterococcus [8]) [µmol/min/mg] | kcat (Enterococcus [8]) [s⁻¹] | MIC (Escherichia coli [9]) [µg/mL] | MIC (Escherichia coli [10]) [µg/mL] | MIC (Escherichia coli [11]) [µg/mL] | MIC (Staphylococcus aureus [12]) [µg/mL] | MIC (Escherichia coli [13]) [µg/mL]
GENTAMICIN | > 250 | 2 | 8 | 1 | 8 | – | – | – | – | – | – | – | – | – | – | –
NCC[C@H](O)C(=O)N[C@@H]1C[C@H](N)[C@@H](O[C@H]2O[C@H](CN)[C@@H](O)[C@H](O)[C@H]2O)[C@H](O)[C@H]1O[C@H]1O[C@H](CO)[C@@H](O)[C@H](N)[C@H]1O [AMIKACIN] | ≥ 250 | 8 (≈ 13.7 µM) | 32 (≈ 54.6 µM) | 1 (≈ 1.71 µM) | 0.5 (≈ 0.854 µM) | 1 (≈ 1.71 µM) | 0.5 (≈ 0.854 µM) | 2.4 | 57.4 | 2.75 | 1.38 | – | – | – | – | –
NC[C@@H]1O[C@H](O[C@H]2[C@@H](O)[C@H](O[C@@H]3[C@@H](O)[C@H](N)C[C@H](N)[C@H]3O[C@H]3O[C@H](CN)[C@@H](O)[C@H](O)[C@H]3N)O[C@@H]2CO)[C@H](N)[C@@H](O)[C@@H]1O [FRAMYCETIN] | ≥ 250 | 125 (≈ 203 µM) | 64 (≈ 104 µM) | 4 (≈ 6.51 µM) | 16 (≈ 26 µM) | 64 (≈ 104 µM) | 64 (≈ 104 µM) | 26.8 | 6 | 3.22 | 1.61 | ≥ 2000 | 4 (≈ 6.51 µM) | 4 (≈ 6.51 µM) | 1 (≈ 1.63 µM) | 4 (≈ 6.51 µM)
CCCCCCCCCCCCCCCC(=O)NC[C@H]1O[C@@H](O[C@@H]2[C@@H](O)[C@H](N)C[C@H](N)[C@H]2O[C@H]2O[C@H](CN)[C@@H](O)[C@H](O)[C@H]2N)[C@H](O)[C@@H]1O[C@H]1O[C@@H](CN)[C@@H](O)[C@H](O)[C@H]1N | 4 (≈ 4.69 µM) | 2 (≈ 2.35 µM) | 2 (≈ 2.35 µM) | 8 (≈ 9.39 µM) | 16 (≈ 18.8 µM) | 1 (≈ 1.17 µM) | 4 (≈ 4.69 µM) | 0.72 | 58 | 0.85 | 0.42 | 8 (≈ 9.39 µM) | 4 (≈ 4.69 µM) | 16 (≈ 18.8 µM) | 2 (≈ 2.35 µM) | 2 (≈ 2.35 µM)
CCCCCCCCCCCCCCCCCC(=O)NC[C@H]1O[C@@H](O[C@@H]2[C@@H](O)[C@H](N)C[C@H](N)[C@H]2O[C@H]2O[C@H](CN)[C@@H](O)[C@H](O)[C@H]2N)[C@H](O)[C@@H]1O[C@H]1O[C@@H](CN)[C@@H](O)[C@H](O)[C@H]1N | 8 (≈ 9.09 µM) | 4 (≈ 4.54 µM) | 4 (≈ 4.54 µM) | 8 (≈ 9.09 µM) | 32 (≈ 36.4 µM) | 2 (≈ 2.27 µM) | 8 (≈ 9.09 µM) | 0.7 | 60 | 0.84 | 0.42 | 8 (≈ 9.09 µM) | 4 (≈ 4.54 µM) | 32 (≈ 36.4 µM) | 4 (≈ 4.54 µM) | 2 (≈ 2.27 µM)
NCC(=O)NC[C@H]1O[C@@H](O[C@@H]2[C@@H](O)[C@H](N)C[C@H](N)[C@H]2O[C@H]2O[C@H](CN)[C@@H](O)[C@H](O)[C@H]2N)[C@H](O)[C@@H]1O[C@H]1O[C@@H](CN)[C@@H](O)[C@H](O)[C@H]1N | ≥ 250 | 16 (≈ 23.9 µM) | 32 (≈ 47.7 µM) | 4 (≈ 5.96 µM) | 8 (≈ 11.9 µM) | 32 (≈ 47.7 µM) | 8 (≈ 11.9 µM) | 0.6 | 75 | 0.88 | 0.44 | 500 (≈ 745 µM) | 16 (≈ 23.9 µM) | 8 (≈ 11.9 µM) | 1 (≈ 1.49 µM) | 8 (≈ 11.9 µM)
CN[C@H](CC(C)C)C(=O)N[C@H]1C(=O)N[C@@H](CC(N)=O)C(=O)N[C@H]2C(=O)N[C@H]3C(=O)N[C@H](C(=O)N[C@H](C(=O)O)c4cc(O)cc(O)c4-c4cc3ccc4O)[C@H](O)c3ccc(c(Cl)c3)Oc3cc2cc(c3O[C@@H]2O[C@H](CO)[C@@H](O)[C@H](O)[C@H]2O[C@H]2C[C@](C)(N)[C@H](O)[C@H](C)O2)Oc2ccc(cc2Cl)[C@H]1O [VANCOMYCIN] | 125 (≈ 86.3 µM) | – | – | – | – | – | – | – | – | – | – | – | – | – | – | –
NC[C@@H]1O[C@H](O[C@H]2[C@@H](O)[C@H](O[C@@H]3[C@@H](O)[C@H](N)C[C@H](N)[C@H]3O[C@H]3O[C@H](CN)[C@@H](O)[C@H](O)[C@H]3N)O[C@@H]2Cn2cc(CNC(=O)[C@@H]3CCCN3)nn2)[C@H](N)[C@@H](O)[C@@H]1O | – | – | – | – | – | 64 (≈ 80.8 µM) | – | 0.14 | 175 | 0.4 | 0.2 | ≥ 2000 | 16 (≈ 20.2 µM) | 16 (≈ 20.2 µM) | 2 (≈ 2.53 µM) | 16 (≈ 20.2 µM)
NCC(=O)NCC(=O)NC[C@H]1O[C@@H](O[C@@H]2[C@@H](O)[C@H](N)C[C@H](N)[C@H]2O[C@H]2O[C@H](CN)[C@@H](O)[C@H](O)[C@H]2N)[C@H](O)[C@@H]1O[C@H]1O[C@@H](CN)[C@@H](O)[C@H](O)[C@H]1N | ≥ 250 | 32 (≈ 44 µM) | 64 (≈ 87.9 µM) | 4 (≈ 5.5 µM) | 8 (≈ 11 µM) | – | 16 (≈ 22 µM) | – | – | – | – | 125 (≈ 172 µM) | 16 (≈ 22 µM) | 16 (≈ 22 µM) | 2 (≈ 2.75 µM) | 16 (≈ 22 µM)
CCCCCCc1cn(C[C@H]2O[C@@H](O[C@@H]3[C@@H](O)[C@H](N)C[C@H](N)[C@H]3O[C@H]3O[C@H](CN)[C@@H](O)[C@H](O)[C@H]3N)[C@H](O)[C@@H]2O[C@H]2O[C@@H](CN)[C@@H](O)[C@H](O)[C@H]2N)nn1 | – | – | – | – | – | 32 (≈ 42.7 µM) | – | 0.3 | 127 | 0.75 | 0.38 | 500 (≈ 667 µM) | 32 (≈ 42.7 µM) | 16 (≈ 21.3 µM) | 4 (≈ 5.33 µM) | 8 (≈ 10.7 µM)
NC[C@@H]1O[C@H](O[C@H]2[C@@H](O)[C@H](O[C@@H]3[C@@H](O)[C@H](N)C[C@H](N)[C@H]3O[C@H]3O[C@H](CN)[C@@H](O)[C@H](O)[C@H]3N)O[C@@H]2CNC(=O)[C@H](N)CO)[C@H](N)[C@@H](O)[C@@H]1O | – | – | – | – | – | 64 (≈ 91.3 µM) | – | 0.82 | 57 | 0.93 | 0.47 | ≥ 2000 | 8 (≈ 11.4 µM) | 16 (≈ 22.8 µM) | 1 (≈ 1.43 µM) | 8 (≈ 11.4 µM)
CN(C)Cc1cn(C[C@H]2O[C@@H](O[C@@H]3[C@@H](O)[C@H](N)C[C@H](N)[C@H]3O[C@H]3O[C@H](CN)[C@@H](O)[C@H](O)[C@H]3N)[C@H](O)[C@@H]2O[C@H]2O[C@@H](CN)[C@@H](O)[C@H](O)[C@H]2N)nn1 | – | – | – | – | – | 64 (≈ 88.5 µM) | – | 0.28 | 120 | 0.65 | 0.33 | ≥ 2000 | 8 (≈ 11.1 µM) | 16 (≈ 22.1 µM) | 2 (≈ 2.77 µM) | 8 (≈ 11.1 µM)
CNCc1cn(C[C@H]2O[C@@H](O[C@@H]3[C@@H](O)[C@H](N)C[C@H](N)[C@H]3O[C@H]3O[C@H](CN)[C@@H](O)[C@H](O)[C@H]3N)[C@H](O)[C@@H]2O[C@H]2O[C@@H](CN)[C@@H](O)[C@H](O)[C@H]2N)nn1 | – | – | – | – | – | 125 (≈ 176 µM) | – | 0.36 | 100 | 0.72 | 0.36 | ≥ 2000 | 8 (≈ 11.3 µM) | 16 (≈ 22.6 µM) | 1 (≈ 1.41 µM) | 16 (≈ 22.6 µM)
NCc1cn(C[C@H]2O[C@@H](O[C@@H]3[C@@H](O)[C@H](N)C[C@H](N)[C@H]3O[C@H]3O[C@H](CN)[C@@H](O)[C@H](O)[C@H]3N)[C@H](O)[C@@H]2O[C@H]2O[C@@H](CN)[C@@H](O)[C@H](O)[C@H]2N)nn1 | – | – | – | – | – | 64 (≈ 92.1 µM) | – | 0.3 | 111 | 0.68 | 0.34 | 1000 (≈ 1440 µM) | 8 (≈ 11.5 µM) | 16 (≈ 23 µM) | 1 (≈ 1.44 µM) | 16 (≈ 23 µM)

From ChEMBL document CHEMBL1140232, “Surprising alteration of antibacterial activity of 5"-modified neomycin against resistant bacteria” (2008)
